According to ChEMBL document CHEMBL5223168, “Using Imidazo[2,1-b][1,3,4]thiadiazol Skeleton to Design and Synthesize Novel MNK Inhibitors” (ACS Med Chem Lett, 2023):
The source made the active and inactive calls. The rule behind the calls is not given here.

Tests used:
[1] = target: MAP kinase-interacting serine/threonine-protein kinase 1 (Homo sapiens, UniProt Q9BUB5); experiment: Inhibition of MNK1 (unknown origin) incubated for 60 mins using CREB as substrate in presence of ATP by LANCE Ultra kinase assay
[2] = target: MAP kinase-interacting serine/threonine-protein kinase 2 (Homo sapiens, UniProt Q9HBH9); experiment: Inhibition of MNK2 (unknown origin) incubated for 60 mins using CREB as substrate in presence of ATP by LANCE Ultra kinase assay
[3] = test system: 3T3-L1; experiment: Inhibition of MNK in mouse 3T3-L1 cells assessed as inhibition of eIF4E phosphorylation at 5 uM incubated for 2 hrs by Western blot analysis; type: cell-based
In short: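 Mouse 3T3-L1 cells exposed to compound at 5 μM for 2 h; lysates resolved by SDS-PAGE and immunoblotted for phospho-eIF4E. Reference MNK inhibitor run in parallel at 1 μM.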

[4] = test system: MEF; experiment: Inhibition of MNK in MNK2 knockout mouse MEF cells assessed as inhibition of eIF4E phosphorylation at 3 uM incubated for 2 hrs by Western blot analysis; type: cell-based
In short: (§1)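 MEFs lacking MNK1 or MNK2 (wild-type for comparison) treated 2 h at indicated concentrations; lysates immunoblotted for p-eIF4E, which reflects the remaining MNK isoform; quantified from three independent experiments, SEM.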

[5] = test system: MEF; experiment: Inhibition of MNK in MNK1 knockout mouse MEF cells assessed as inhibition of eIF4E phosphorylation at 1 uM incubated for 2 hrs by Western blot analysis; type: cell-based; in short: as §1
[6] = test system: A549; experiment: Antitumor activity against human A549 cells xenografted in BALB/C nude mouse assessed as T/C ratio at 3 mg/kg, po QD for 14 days; type: functional; conditions: time 14 day
In short: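 A549 xenografts in nude mice; compound given orally once daily at 75 or 150 mg/kg for 14 days, irinotecan reference at 3 mg/kg; tumor growth tracked as T/C ratio (relative tumor proliferation rate); body weight monitored.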

Sequence of MAP kinase-interacting serine/threonine-protein kinase 2 (Q9HBH9 whole entry): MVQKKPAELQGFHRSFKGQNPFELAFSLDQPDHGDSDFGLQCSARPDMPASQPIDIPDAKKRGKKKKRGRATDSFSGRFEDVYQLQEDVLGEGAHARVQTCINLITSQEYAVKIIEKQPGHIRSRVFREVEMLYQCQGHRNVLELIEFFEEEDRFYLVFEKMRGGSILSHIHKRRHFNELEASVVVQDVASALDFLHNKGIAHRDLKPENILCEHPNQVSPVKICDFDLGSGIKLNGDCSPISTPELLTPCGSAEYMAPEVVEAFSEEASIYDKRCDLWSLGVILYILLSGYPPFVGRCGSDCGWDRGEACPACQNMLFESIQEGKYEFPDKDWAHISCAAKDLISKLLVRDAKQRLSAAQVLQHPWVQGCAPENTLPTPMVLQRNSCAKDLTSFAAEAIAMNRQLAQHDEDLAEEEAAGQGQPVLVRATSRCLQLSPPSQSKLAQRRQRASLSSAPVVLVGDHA
Sequence of MAP kinase-interacting serine/threonine-protein kinase 1 (Q9BUB5 whole entry): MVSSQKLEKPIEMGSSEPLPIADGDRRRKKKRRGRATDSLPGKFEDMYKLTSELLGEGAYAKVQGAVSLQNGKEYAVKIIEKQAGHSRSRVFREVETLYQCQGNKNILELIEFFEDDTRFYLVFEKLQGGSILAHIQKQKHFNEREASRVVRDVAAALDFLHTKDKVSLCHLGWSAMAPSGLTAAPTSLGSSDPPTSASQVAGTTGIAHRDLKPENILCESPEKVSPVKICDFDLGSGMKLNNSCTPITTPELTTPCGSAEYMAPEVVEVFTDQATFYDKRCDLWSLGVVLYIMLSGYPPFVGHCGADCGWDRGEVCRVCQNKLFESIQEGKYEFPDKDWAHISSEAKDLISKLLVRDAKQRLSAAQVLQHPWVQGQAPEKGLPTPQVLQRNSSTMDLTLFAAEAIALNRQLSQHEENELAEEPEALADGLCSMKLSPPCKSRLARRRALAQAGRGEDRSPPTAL

| IC50 [1] [nM] | IC50 [2] [nM] | SMILES | inhibition [3] | further results |
| --- | --- | --- | --- | --- |
| 13.6 | 8.81 | N#Cc1ccc(-c2cnc3sc(-c4ccc(C(=O)NCCO)cc4)nn23)cc1 | – | – |
| – | – | CN1CCN(C(=O)c2ccc(-c3nn4cc(-c5ccc(C#N)cc5)nc4s3)cc2)CC1 | inactive | – |
| 25 | 33.4 | CN(C)CCNC(=O)c1ccc(-c2nn3c(-c4ccc(C#N)cc4)cnc3s2)cc1 | – | – |
| – | – | N#Cc1ccc(-c2cnc3ccc(-c4ccc(C(=O)N5CCOCC5)cc4)cn23)cc1 | – | inhibition [4]: 50%; inhibition [5]: Active |
| – | – | N#Cc1ccc(-c2cn3nc(-c4ccc(C(=O)N5CCCC5)cc4)sc3n2)cc1 | inactive | – |
| – | – | O=C(NCCc1ccncc1)c1ccc(-c2nn3cc(-c4ccc(F)cc4)nc3s2)cc1 | inactive | – |
| 21.6 | 16.7 | N#Cc1ccc(-c2cnc3sc(-c4ccc(C(=O)NCCCO)cc4)nn23)cc1 | – | – |
| 36.9 | 5.33 | CC1CCCCN1C(=O)c1ccc(-c2nn3c(-c4ccc(C#N)cc4)cnc3s2)cc1 (configuration not stated) | Active | – |
| – | – | CN(C)CC(C)(C)CNC(=O)c1ccc(-c2nn3cc(-c4ccccc4)nc3s2)cc1 | inactive | – |
| 10 | 10.4 | N#Cc1ccc(-c2cnc3sc(-c4ccc(C(=O)NCCN5CCCC5)cc4)nn23)cc1 | – | – |
| 376 | 105 | COC(=O)c1ccc(-c2cnc3sc(-c4ccc(C(=O)N5CCN(C)CC5)cc4)nn23)cc1 | Active | – |
| 210 | 170 | CN1CCN(C(=O)c2ccc(-c3nn4c(-c5ccncc5)cnc4s3)cc2)CC1 | Active | – |
| 31.1 | 21.6 | N#Cc1ccc(-c2cnc3sc(-c4ccc(C(=O)NCCCN5CCOCC5)cc4)nn23)cc1 | – | – |
| 27.8 | 20.8 | N#Cc1ccc(-c2cnc3sc(-c4ccc(C(=O)N5CCCC5)cc4)nn23)cc1 | – | – |
| – | – | CCc1c2c(nc3ccc(OC(=O)N4CCC(N5CCCCC5)CC4)cc13)-c1cc3c(c(=O)n1C2)COC(=O)[C@]3(O)CC [IRINOTECAN] | – | T/C [6]: 0.4 |
| 42.9 | 57.8 | N#Cc1ccc(-c2cnc3sc(-c4ccc(C(=O)NCCCCCO)cc4)nn23)cc1 | – | – |
| – | – | O=C(NCCCN1CCCC1)c1ccc(-c2nn3cc(-c4ccccc4)nc3s2)cc1 | inactive | – |
| – | – | O=C(NCCO)c1ccc(-c2nn3cc(-c4ccccc4)nc3s2)cc1 | inactive | – |
